# Compound activity: PubChem, Sanford-Burnham Center for Chemical Genomics
# SENP8 block-1 = SENP8 protease inhibitors, primary screen, biochemical, luminescence; purified SENP8, Z-RLRGG-aminoluciferin cleavage; inhibition, % at 10 µM; 330,000 compounds, 1.2% hits; AID 2540, 2010; in the data active means inhibition above about 50%
# Target sequence (Q96LD8 whole entry, looked up): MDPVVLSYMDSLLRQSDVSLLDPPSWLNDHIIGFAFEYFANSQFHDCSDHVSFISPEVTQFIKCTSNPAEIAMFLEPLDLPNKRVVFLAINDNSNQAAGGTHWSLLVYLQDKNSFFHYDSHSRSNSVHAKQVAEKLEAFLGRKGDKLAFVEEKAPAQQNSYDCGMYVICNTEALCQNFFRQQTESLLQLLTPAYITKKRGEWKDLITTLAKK
# SENP6 block = SENP6 protease inhibitors, primary screen, biochemical, luminescence, uHTS | Sentrin-specific protease 6 (Homo sapiens), Q9GZR1 | AID 2599, 2010 | 330,000 compounds, 1.8% hits | inhibition, % at 10 µM | Recombinant SENP6 catalytic domain, aminoluciferin luminescence;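 active means inhibition above about 50% at the single tested dose, limit read from the data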
# Target sequence (Q9GZR1 628-1112 limits assumed): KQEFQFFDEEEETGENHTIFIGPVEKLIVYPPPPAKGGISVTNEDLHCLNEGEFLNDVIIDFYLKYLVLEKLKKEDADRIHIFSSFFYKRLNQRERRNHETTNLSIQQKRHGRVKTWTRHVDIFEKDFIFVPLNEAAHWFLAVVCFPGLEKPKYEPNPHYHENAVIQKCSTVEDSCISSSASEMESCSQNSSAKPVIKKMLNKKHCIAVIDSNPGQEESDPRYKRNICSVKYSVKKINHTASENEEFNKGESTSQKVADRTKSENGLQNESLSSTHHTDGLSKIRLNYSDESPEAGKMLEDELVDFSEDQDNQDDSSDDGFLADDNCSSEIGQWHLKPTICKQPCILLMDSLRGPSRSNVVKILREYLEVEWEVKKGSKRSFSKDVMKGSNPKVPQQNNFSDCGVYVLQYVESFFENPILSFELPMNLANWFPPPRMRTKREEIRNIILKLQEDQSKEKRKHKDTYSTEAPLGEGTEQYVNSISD
# SENP8 block-2 = human SENP8 protease inhibitors, primary screen, biochemical, fluorescence, Nedd8 protein substrate, uHTS | inhibition, % at 20 µM | 360,000 compounds, 0.64% hits | Sentrin-specific protease 8 (Homo sapiens), Q96LD8 | recombinant SENP8; in the data active means inhibition mostly above about 40%, no sharp cut-off; inactive means mostly below about 27%
# SENP7 inh = SENP7 protease inhibitors, primary screen, biochemical, luminescence, uHTS. 330,000 compounds, 1.5% hits. inhibition, % at 5 µM. recombinant SENP7, Z-RLRGG-aminoluciferin luminescence, 40 min;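 active means inhibition above about 50% at the single test dose, limit read from the data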
# Apaf-1 inh = inhibitors of human Apaf-1 apoptosome, primary screen, biochemical, DEVD-Rh110 fluorescence, uHTS; Apoptotic protease-activating factor 1 (Homo sapiens), O14727; reconstituted apoptosome caspase-3 activity; inhibition, % at 20 µM; 330,000 compounds, 0.71% hits; AID 489030, 2010; active means inhibition of at least 40% at 20 µM
#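 Material: reconstituted apoptosome with Apaf-1, cytochrome c, caspase-9, procaspase-3, dATP / Buffer or medium: pH 7.5 Hepes buffer with CHAPS, BSA, DTT / Also added: cytochrome c with DEVD-Rh110 / Schedule: compound with Apaf-1, dATP, procaspase-3 30 min, then 50 min reaction, room temperature / Technique: rhodamine 110 fluorescence at Ex 480/Em 540 nm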
# UBC13 polyUb = UBC13 polyubiquitin chain formation inhibitors, primary screen, biochemical, TR-FRET, uHTS; Ubiquitin-conjugating enzyme E2 N (Homo sapiens), P61088; inhibition, % at 20 µM; 330,000 compounds, 0.47% hits; in the data active means inhibition above about 45%, passing the limit was not always enough
# SENP8 confirm = SENP8 protease inhibitors, retest, confirmation, biochemical, luminescence, single concentration | shares compounds with SENP7 inh | Recombinant SENP8, Z-RLRGG-aminoluciferin luminescence, 60 min | inhibition, % at 12.5 µM | 6,200 compounds, 40% hits | AID 488912, 2010;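 active means mean inhibition across replicates above about 50%, limit read from the data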
# SENP6 conf = SENP6 protease inhibitors, confirmation, biochemical, luminescence, single concentration; 6,200 compounds, 58% hits; recombinant SENP6, Z-RLRGG-aminoluciferin luminescence; shares compounds with SENP7 inh; inhibition, % at 12.5 µM
# SENP7 conf = SENP7 protease inhibitors, retest, confirmation, biochemical, luminescence, single concentration. shares compounds with SENP7 inh. inhibition, % at 12.5 µM. AID 488917, 2010. recombinant SENP7, Z-RLRGG-aminoluciferin luminescence, 40 min. 6,200 compounds, 69% hits
# Casp3 SENP sel = caspase-3 protease inhibitors, confirmation, selectivity assay for SENP inhibitor project, biochemical, single concentration; shares compounds with SENP7 inh; purified caspase-3, Z-DEVD-aminoluciferin luminescence, 60 min; inhibition, % at 12.5 µM; 6,200 compounds, 60% hits;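 active means mean inhibition above about 50%, limit read from the data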
# SENP luc ctr = interferes with luciferase luminescence in SENP counter-screen. shares compounds with SENP7 inh. Pre-incubated SENP8/Z-RLRGG-aminoluciferin, luciferase luminescence interference. inhibition, % at 12.5 µM. 6,200 compounds, 39% hits;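 active means mean inhibition above about 50% when retested at one dose, limit read from the data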
# Hits are given with their value; 0 = inactive; ? = inconclusive; - = not tested or not shown. Hits are enriched below; roughly 3% of the tested compounds scored in any of these assays.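 How the source made its calls, unless noted: active means mean inhibition above about 50% in the one-dose retest (limit read from the data); inactive means the rest.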
SMILES,SENP8 block-1,SENP6 block,SENP8 block-2,SENP7 inh,Apaf-1 inh,UBC13 polyUb,SENP8 confirm,SENP6 conf,SENP7 conf,Casp3 SENP sel,SENP luc ctr
COc1ccc(CNc2ccncc2)c(OC)c1OC,-,-,0,-,-,-,-,-,-,-,-
COC(=O)c1ccc2nc(-c3ccc(C#N)cc3)c(Cc3cccc(F)c3)n2c1,-,-,0,-,-,-,-,-,-,-,-
O=[N+]([O-])c1ccc(CSc2nc3ccccc3o2)cc1,0,52,0,0,0,?,53,54,66,0,0
CCN(CC)S(=O)(=O)c1ccc(C)c(NC(=O)COC(=O)C=C(C)C)c1,0,56,0,0,0,0,0,0,0,0,0
COc1ccc(Nc2ccc(Nc3ccc(OC)cc3)nn2)cc1,0,0,0,0,0,0,-,-,-,-,-
CCOc1cccc(/C=C2\NC(=S)N(c3ccccc3)C2=O)c1O,91.0,91.9,0,86.5,0,0,82.7,97.9,102.5,94.5,68.9
COc1ccc(C(O)c2ncc(-c3ccc4ccccc4c3)[nH]2)cc1F (stereo not given),-,-,0,-,-,-,-,-,-,-,-
COCCNC(=O)c1ccc2c3n(nc2c1)-c1ccccc1CO3,0,0,0,0,0,0,-,-,-,-,-
Brc1ccc2nc(C3CCCCC3)c(Cc3ccsc3)n2c1,-,-,0,-,-,-,-,-,-,-,-
COC(=O)[C@]12CCCCC=C1N(CCc1ccc(OC)c(OC)c1)C(=O)[C@H](CC(=O)NCCc1ccccc1OC)C2,-,-,0,-,-,-,-,-,-,-,-
C[C@@H]1CN([C@@H](C)CO)C(=O)CCCn2cc(nn2)CO[C@H]1CN(C)C(=O)c1cc(-c2ccccc2)on1,-,-,0,-,-,-,-,-,-,-,-
COc1ccc2nc(NC(=O)c3ccccc3O)sc2c1,86,84,0,82,0,0,0,0,70,60,0
Nc1ccc(-c2nc3ccccc3o2)cc1,55,60,0,67,0,0,70,65,90,70,71
O=C1Nc2ccccc2C(=O)N(Cc2ccccc2)C1C(=O)NC1CC1 (stereo not given),-,-,0,-,-,-,-,-,-,-,-
Cc1cccc(-c2noc(-c3c(C)noc3C)n2)c1,57,71,0,0,0,0,0,0,52,0,0
CCOc1ccc(CCN2C(=O)C(=O)N([C@@H](CC(C)C)CN3CCC[C@H]3CN3C(=O)C(=O)NC[C@@H]3CC(C)C)C[C@@H]2CC(C)C)cc1,-,-,0,-,-,-,-,-,-,-,-
CCOC(=O)c1c(C)oc2c1cc(O)c1ccccc12,0,0,0,71.7,0,0,0,0,0,0,0
CC(=O)N1N=C(c2ccc(C)cc2)OC1c1ccc(C(C)C)cc1 (stereo not given),0,65.7,0,66.4,0,0,0,0,0,0,0
O=C(Nc1nc2ccccc2s1)c1ccc(N2CCCCC2)c([N+](=O)[O-])c1,0,51.5,0,54.5,0,0,0,0,0,0,0
COc1ccc(OCC(O)CN2CCC(CN3C(=O)c4cccc5cccc(c45)C3=O)CC2)cc1 (stereo not given),0,0,0,0,0,0,-,-,-,-,-
O=C(C[C@@H]1C=C[C@@H](NC(=O)C2CC2)[C@@H](CO)O1)NCc1ccccc1Cl,-,-,0,-,-,-,-,-,-,-,-
COc1ccccc1CNc1nc(NCC2CC2)nc2ccsc12,-,-,0,-,-,-,-,-,-,-,-
OC(Cc1ccccc1Br)c1ncc(-c2cccc(C(F)(F)F)c2)[nH]1 (stereo not given),-,-,0,-,-,-,-,-,-,-,-
CC(C)N1C(=O)c2ccccc2NC(=O)C1C(=O)NCc1cccc(C(F)(F)F)c1 (stereo not given),-,-,0,-,-,-,-,-,-,-,-
Cc1cccc(NC(=O)c2onc3c2CCCC3)n1,93.0,95.3,0,97.0,0,0,96.4,97.6,102.0,97.5,95.5
SMILES,SENP8 block-1,SENP6 block,SENP8 block-2,SENP7 inh,Apaf-1 inh,UBC13 polyUb,SENP8 confirm,SENP6 conf,SENP7 conf,Casp3 SENP sel,SENP luc ctr
Cc1ccc(C(=O)Nc2ccc3c(c2)OCCO3)c(Cl)c1,78.0,89.1,0,84.7,0,0,81.4,78.6,93.7,86.8,81.8
O=C1CN(C(=O)COC(=O)c2ccc([N+](=O)[O-])s2)c2ccccc2N1,64.8,53.3,0,0,0,0,0,85.2,0,0,0
COc1cc(OC)cc(-c2noc(-c3csc([C@@H]4C[C@H](O)[C@@H](CO)O4)n3)n2)c1,-,-,0,-,-,-,-,-,-,-,-
Cc1ccnc(NC(=O)Nc2cccc(F)c2)c1,73,93,0,94,0,0,56,72,89,72,0
COc1ccc(C(=O)O/N=C(\C)c2ccccc2)cc1,97.2,95.5,0,100.5,0,0,99.7,100.6,103.3,99.1,98.4
O=C(c1cccs1)N1C[C@@H](n2cc(C3CC3)nn2)[C@H](O)C[C@@H]1c1ccc(Cl)cc1,-,-,0,-,-,-,-,-,-,-,-
COCCNc1nc2cc(-c3cccc(Cl)c3)sc2c(=O)n1C,-,-,0,-,-,-,-,-,-,-,-
Oc1[nH]c2ccccc2c1N=Nc1ccc(F)cc1,69,78,0,89,0,0,0,64,67,0,0
COc1cc(OC)cc(C2=Cc3ccc(OC)cc3C(CC(C)=O)N2c2ccc(C#CCCO)cc2)c1 (stereo not given),-,-,0,-,-,-,-,-,-,-,-
O=C(c1ccccc1)c1ccc(N2CCOCC2)cc1,-,-,0,-,-,-,-,-,-,-,-
Cc1cccc(-c2nc(-c3ccncc3)no2)c1,79,0,0,82,0,0,58,84,97,85,56
COc1cc(/C=N/NC(=O)c2cncc(Br)c2)cc([N+](=O)[O-])c1O,66,83,0,72,0,0,84,80,96,84,61
COc1ccc(OC)c(NC(=O)Nc2nc(C(N)CCc3ccccc3)cs2)c1 (stereo not given),-,-,0,-,-,-,-,-,-,-,-
O=C(COC(=O)c1ccc([N+](=O)[O-])s1)NC(=O)NCc1ccccc1,65.5,86.5,0,0,0,0,75.2,84.4,0,0,0
O=[N+]([O-])c1ccc2nc(C(O)C(O)c3nc4ccc([N+](=O)[O-])cc4[nH]3)[nH]c2c1 (stereo not given),0,0,0,0,0,0,-,-,-,-,-
CC(C)Cc1cc(C(=O)Nc2ccc3c(c2)OCO3)no1,0,66.4,0,53.1,0,0,0,0,79.7,59.9,0
CCc1c(-c2ccc(OC)cc2)ncn1Cc1cccc(-c2ccccc2)c1,-,-,0,-,-,-,-,-,-,-,-
